Source: ChEMBL document CHEMBL1759963, “Synthesis and biological evaluation of 4-styrylcoumarin derivatives as inhibitors of TNF-α and IL-6 with anti-tubercular activity” (2011)

Columns and labels:
Type in all cases: functional
[1] = tested on: Mycobacterium tuberculosis; test: Antitubercular activity against Mycobacterium tuberculosis H37Rv ATCC 27294 at 6.25 ug/ml by microplate alamar blue assay
How it was run: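 Primary screen against M. tuberculosis H37Rv (ATCC 27294) in BACTEC 12B medium by microplate Alamar Blue assay. Tested at 6.25 µg/mL or molar equivalent of the highest-MW compound in the congener series. Fluorescent compounds instead tested in the BACTEC 460 radiometric system.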

[2] = tested on: THP-1; test: Antiinflammatory activity in human THP1 cells assessed as inhibition of LPS-induced IL6 production at 10 uM after 24 hrs by ELISA; conditions: THP-1, 24 h
How it was run: (§1)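 THP-1 cells grown in RPMI 1640 with 10% FBS, penicillin and streptomycin, then differentiated with PMA. Test compound or vehicle (0.5% DMSO) added and preincubated 30 min at 37 °C. LPS (E. coli 0127:B8) then added and cells incubated 24 h at 37 °C, 5% CO2. Supernatant TNF-α and IL-6 measured by ELISA. Cytotoxicity checked in parallel by CCK-8. Percent inhibition versus control.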

[3] = tested on: THP-1; test: Antiinflammatory activity in human THP1 cells assessed as inhibition of LPS-induced TNFalpha production at 10 uM after 24 hrs by ELISA; conditions: THP-1, 24 h; how it was run: as §1

SMILES: N#Cc1c(/C=C/c2ccccc2)c2cc(Cl)ccc2oc1=O
- inhibition at 6.25 µg/mL [1]: 55%
- inhibition at 10 µM [2]: 87%
- inhibition at 10 µM [3]: 32%

SMILES: N#Cc1c(/C=C/c2ccc(F)cc2)c2cc(Cl)ccc2oc1=O
- inhibition at 10 µM [2]: 61%
- inhibition at 10 µM [3]: 0%

SMILES: N#Cc1c(/C=C/c2ccccc2Cl)c2cc(Cl)ccc2oc1=O
- inhibition at 10 µM [2]: 19%
- inhibition at 10 µM [3]: 0%

SMILES: N#Cc1c(/C=C/c2cccc(Cl)c2)c2cc(Cl)ccc2oc1=O
- inhibition at 6.25 µg/mL [1]: 69%
- inhibition at 10 µM [2]: 21%
- inhibition at 10 µM [3]: 0%

SMILES: N#Cc1c(/C=C/c2ccc(Cl)cc2)c2cc(Cl)ccc2oc1=O
- inhibition at 10 µM [2]: 4%
- inhibition at 10 µM [3]: 0%

SMILES: N#Cc1c(/C=C/c2cccc(Br)c2)c2cc(Cl)ccc2oc1=O
- inhibition at 6.25 µg/mL [1]: 23%
- inhibition at 10 µM [2]: 2%
- inhibition at 10 µM [3]: 0%

SMILES: N#Cc1c(/C=C/c2ccccc2[N+](=O)[O-])c2cc(Cl)ccc2oc1=O
- inhibition at 6.25 µg/mL [1]: 11%
- inhibition at 10 µM [2]: 14%
- inhibition at 10 µM [3]: 0%

SMILES: N#Cc1c(/C=C/c2cccc([N+](=O)[O-])c2)c2cc(Cl)ccc2oc1=O
- inhibition at 6.25 µg/mL [1]: 69%
- inhibition at 10 µM [2]: 72%
- inhibition at 10 µM [3]: 0%

SMILES: N#Cc1c(/C=C/c2cccc(O)c2)c2cc(Cl)ccc2oc1=O
- inhibition at 10 µM [2]: 39%
- inhibition at 10 µM [3]: 23%

SMILES: N#Cc1c(/C=C/c2ccc(O)cc2)c2cc(Cl)ccc2oc1=O
- inhibition at 10 µM [2]: 73%
- inhibition at 10 µM [3]: 0%

SMILES: COc1ccccc1/C=C/c1c(C#N)c(=O)oc2ccc(Cl)cc12
- inhibition at 6.25 µg/mL [1]: 24%
- inhibition at 10 µM [2]: 17%
- inhibition at 10 µM [3]: 19%

SMILES: COc1ccc(/C=C/c2c(C#N)c(=O)oc3ccc(Cl)cc23)cc1
- inhibition at 6.25 µg/mL [1]: 33%

SMILES: COc1ccc(/C=C/c2c(C#N)c(=O)oc3ccc(Cl)cc23)cc1OC
- inhibition at 6.25 µg/mL [1]: 63%
- inhibition at 10 µM [2]: 40%
- inhibition at 10 µM [3]: 0%

SMILES: COc1cc(/C=C/c2c(C#N)c(=O)oc3ccc(Cl)cc23)cc(OC)c1OC
- inhibition at 6.25 µg/mL [1]: 87%
- inhibition at 10 µM [2]: 8%
- inhibition at 10 µM [3]: 38%

SMILES: N#Cc1c(/C=C/c2cccc(Oc3ccccc3)c2)c2cc(Cl)ccc2oc1=O
- inhibition at 6.25 µg/mL [1]: 72%
- inhibition at 10 µM [2]: 11%
- inhibition at 10 µM [3]: 0%

SMILES: CSc1ccc(/C=C/c2c(C#N)c(=O)oc3ccc(Cl)cc23)cc1
- inhibition at 10 µM [2]: 15%
- inhibition at 10 µM [3]: 0%

SMILES: C=Cc1ccccc1/C=C/c1c(C#N)c(=O)oc2ccc(Cl)cc12
- inhibition at 10 µM [2]: 0%
- inhibition at 10 µM [3]: 52%

SMILES: N#Cc1c(/C=C/c2c3ccccc3cc3ccccc23)c2cc(Cl)ccc2oc1=O
- inhibition at 6.25 µg/mL [1]: 81%

SMILES: N#Cc1c(/C=C/c2ccco2)c2cc(Cl)ccc2oc1=O
- inhibition at 6.25 µg/mL [1]: 63%
- inhibition at 10 µM [2]: 0%
- inhibition at 10 µM [3]: 9%

SMILES: N#Cc1c(/C=C/c2c[nH]c3ccccc23)c2cc(Cl)ccc2oc1=O
- inhibition at 10 µM [2]: 0%
- inhibition at 10 µM [3]: 31%

SMILES: CN(C)c1ccc(/C=C/c2c(C#N)c(=O)oc3ccc(Cl)cc23)cc1
- inhibition at 6.25 µg/mL [1]: 79%
- inhibition at 10 µM [2]: 0%
- inhibition at 10 µM [3]: 33%

SMILES: COc1cccc(/C=C/c2c(C#N)c(=O)oc3ccc(Cl)cc23)c1
- inhibition at 6.25 µg/mL [1]: 31%
- inhibition at 10 µM [2]: 0%
- inhibition at 10 µM [3]: 73%
